# Screening data (PubChem BioAssay)
# Hits are enriched below; roughly 2.7% of the tested compounds scored in any of these assays.
# SIAE primary: human SIAE inhibitors, primary screen, biochemical, fluorescence polarization, FP-Rh probe, 1536-well HTS; Sialate O-acetylesterase (Homo sapiens), Q9HAT2; SIAE FP-Rh probe binding; inhibition, % at 9.66 µM; 370,000 compounds, 0.69% hits; AID 1053197, 2014;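 active = inhibition above a cutoff: mean of compounds within the control limits plus 3 SD of those, cut at about 17% in these data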;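 note: 0% = plate median of compound wells and 100% = probe without SIAE protein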
# HTRA1 inhibitor: HTRA1 serine protease inhibitors, primary screen, biochemical, fluorescence polarization, HTS | Q92743 | recombinant HTRA1, FP-rhodamine activity-based probe | inhibition, % at 5.96 µM | 340,000 compounds, 0.5% hits; in the data active = inhibition above about 36%;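 note: 0% = enzyme with DMSO and 100% = wells lacking enzyme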
# TCR-CD3 inh: inhibitors of human TCR-CD3 interaction, primary screen, biochemical, fluorescence, TAMRA-labeled TCR probe; T-cell receptor (TCR); inhibition, % at 9.4 µM; 360,000 compounds, 0.37% hits; AID 651800, 2012; in the data active = inhibition above about 19%;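 note: recombinant mutant TCR 2C K166C tagged with TAMRA read by polarization; 0% = receptor in buffer alone and 100% = receptor with positive control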
# PRMT1 inh: PRMT1 methyltransferase inhibitors, primary screen, biochemical, fluorescence polarization | Protein arginine N-methyltransferase 1 (Homo sapiens), Q99873 | recombinant PRMT1, activity-based probe fluorescence polarization | inhibition, % at 2.79 µM | 370,000 compounds, 1.3% hits | AID 652257, 2013;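 active = inhibition above about 21% made by adding two undisclosed values, limit read from the data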
# ABHD4 inh: ABHD4 inhibitors, primary screen, biochemical, fluorescence polarization, mouse; purified mABHD4, FP-Rh probe fluorescence polarization; inhibition, % at 8.92 µM; 370,000 compounds, 0.54% hits; AID 720543, 2013;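 active = inhibition exceeding the mean over every tested compound plus 3 SD, cut at about 30% in these data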;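 note: 0% = plate median of compound wells and 100% = S159A mutant with DMSO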
# Target sequence (Q8VD66 whole entry, looked up): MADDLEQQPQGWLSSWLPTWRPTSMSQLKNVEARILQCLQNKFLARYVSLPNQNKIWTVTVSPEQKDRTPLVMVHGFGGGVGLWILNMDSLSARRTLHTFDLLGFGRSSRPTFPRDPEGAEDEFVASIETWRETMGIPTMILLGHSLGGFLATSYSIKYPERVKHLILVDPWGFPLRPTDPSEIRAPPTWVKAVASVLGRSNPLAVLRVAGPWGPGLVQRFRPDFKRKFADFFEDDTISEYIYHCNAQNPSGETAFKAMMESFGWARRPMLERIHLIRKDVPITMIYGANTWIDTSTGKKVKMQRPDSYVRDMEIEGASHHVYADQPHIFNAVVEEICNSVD
#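 Assay system: Wild-type mouse ABHD4 protein | Medium: HEPES pH 7.0 buffer, 150 mM NaCl, 0.01% Pluronic F-127 | Incubation: Enzyme–compound pre-incubation 45 min, then probe 60 min, both 25 °C | Technique: Fluorescence polarization with parallel and perpendicular emission, 525/598 nm | Evaluation: % inhibition of FP-Rh probe binding versus controls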
# The depositor's hits bear a star; / = not tested or not shown; ! = not active in a repeat.
SMILES,SIAE primary,HTRA1 inhibitor,TCR-CD3 inh,PRMT1 inh,ABHD4 inh
Cc1ccc(-c2cc(C(=O)OCC(=O)N(C)c3c(N)n(Cc4ccccc4)c(=O)[nH]c3=O)c3ccccc3n2)o1,2,-22,-5,24*,1
c1ccc(C[n+]2csc3ccccc32)cc1,0,-18,-7,84*,4
Cc1cccc(C(=O)N=c2c(C#N)cc3c(=O)n4cccc(C)c4nc3n2Cc2ccco2)c1,-10,-15,8,25*!,11
CCOC(=O)C1=C(C)N=c2s/c(=C/c3ccc(OCC(=O)O)cc3)c(=O)n2C1c1ccc(SC)cc1 (centres undefined),/,-87,/,/,/
CC1CN(S(=O)(=O)c2ccc(C(=O)N(C)C3CCCCC3)cc2)CC(C)O1 (centres undefined),10,3,-10,6,14
COc1nc(=O)n(C2C=CC(=O)O2)cc1F (centres undefined),2,5,-1,-2,0
Cc1ccc(Nc2nc(-c3c(C)nc4ccccn34)cs2)cc1,7,20,-6,3,35*
Cc1ccc(OCC(=O)c2ccc(Cl)s2)c([N+](=O)[O-])n1,3,17,12,24*,27
COc1cccc(CCc2nnc(N)s2)c1,0,1,-3,23*,-4
COc1ccc(OC)c(NC(=O)CCCc2ccccc2)c1,-8,-3,1,22*,1
CCOc1ccc(CCNC(=O)c2cc3sccc3n2Cc2cccc(C)c2)cc1OCC,-3,/,/,-1,-7
COc1ccc(CCNC(=O)/C=C/c2ccco2)cc1OC,-1,5,3,23*,0
C=CCN1C(=O)[C@@H](CC(=O)NCc2ccccc2)[C@]2(C(=O)OC)CCCCC=C12,2,/,/,-3,-9
COC(=O)CC1OCC=C2CN3CCC45C6=CC(=O)C(=O)C([N+](=O)[O-])=C6NC4C1C2CC35 (centres undefined),4,/,8,30*,4
O=C(CC[C@H]1O[C@@H](n2cnc3c(NC(=O)c4ccccc4)ncnc32)[C@H](O)[C@@H]1O)NCC(F)(F)F,-1,/,-8,5,1
CN(C)CCCN(C(=O)c1ccc(S(=O)(=O)N2CCc3ccccc32)cc1)c1nc2ccc(Cl)cc2s1,-22,-37,1,27*,8
Cc1ccc(C2=NN=C(NC(=O)CSc3nncn3C)SC2)cc1,-2,5,-2,94*,6
COc1ccc(OCc2nnc(SCC(=O)N(C)Cc3ccccc3)n2N)cc1,-2,-3,-7,21*,4
CNc1ccc2ncc(-c3ccccc3C(C)=O)n2n1,7,/,2,-3,3
COc1cc(/C=C2/C(=O)NN(c3cccc(C)c3)C2=O)ccc1OC(=O)c1ccco1,-5,2,2,15,29
Oc1ccc(/C=N/NC(=S)Nc2cccnc2)cc1O,7,15,24*,4,26
Cc1nn(CC(=O)NC2C(=O)N3C(C(=O)O)=C(CSc4nnnn4C)CSC23)cc1Br (centres undefined),-2,2,-7,22*,7
Cc1ccc(NC(=S)/C(C#N)=C2/Nc3ccccc3S2)cc1,4,1,7,-1,63*
CCN(CC)C(=S)Sc1c(-c2ccccc2)c2cc(Cl)ccc2[nH]c1=O,-1,36,4,24*,11
O=C(O)/C=C\C(=O)Nc1ccccc1C(=O)N1CCN(c2ccc(Cl)cc2)CC1,-1,3,-4,24*,-4
SMILES,SIAE primary,HTRA1 inhibitor,TCR-CD3 inh,PRMT1 inh,ABHD4 inh
CC1C(=O)N2CCCc3cc(NC(=O)C(=O)NCc4ccccn4)cc1c32 (centres undefined),1,-1,-10,2,-1
CCc1nnc(NC(=O)CSc2sc3c(O)cc(=O)[nH]c3c2C#N)s1,-22,-11,4,42*,-6
CCN1CCN(Cc2c(O)ccc3c2O/C(=C\c2ccc(C)cc2)C3=O)CC1,2,1,-2,5,7
Cc1ccc2c(c1)[C@H]1[C@H](CO2)[C@H](c2ccccc2)[C@]2(C)C(=O)N(C)CC(=O)N12,5,0,-5,5,6
Cc1ccccc1N(C)C(=O)Cn1nnc(-c2ccccc2F)n1,0,/,/,-4,0
COc1cc(O)c2c(c1)OC(c1ccc(O)cc1)CC2=O (centres undefined),2,-10,8,-4,-7
COc1ccc(C2CC(=O)N3CN(c4ccccc4F)CSC3=C2C#N)cc1OC (centres undefined),5,-4,0,19,8
COc1ccccc1C1=NNC(=Nc2cccc(S(=O)(=O)N(C)C)c2)SC1,-7,4,6,22*,-1
Cc1ccc([C@H]2C(C(=O)O)=CC[C@@H](c3ccc(C)cc3)N2S(=O)(=O)c2ccccc2C)cc1,-8,-24,3,2,18
CCCCNC(=O)c1nc(C2CCNCC2)oc1-c1ccccc1,1,/,7,-5,-4
CCCC1CC(=O)NC1(C(=O)OCC)C(=O)OCC (centres undefined),-3,0,3,0,-3
COC1=C(Br)C(=O)c2nc(C)ccc2C1=O,-7,16,19*,28*,21
CCOC(=S)SCC(=O)Nc1nc(-c2ccccc2)cs1,-13,5,1,26*,-11
CCOC(=O)Nc1ccc2c(c1)C(=NNC(=S)NC)c1ccccc1-2,15,-56,0,4,-8
CC(C)Cn1c(N)c(C(=O)CSc2nnc(-c3ccco3)n2C)c(=O)n(C)c1=O,-7,3,5,-3,1
COC(=O)c1ccc(CCc2cc(O)ccc2O)cc1,/,5,/,/,/
O=C(O)CC1NC(=S)N(c2ccccc2)C1=O (centres undefined),-5,-5,7,-1,-1
COC(=O)C(NC(=O)c1ccccc1)=C1C=C(C)OC(C)=C1,18*,3,-5,2,0
O=C(Nc1ccc(F)cc1)c1ccc(C(=O)N2CCCC(O)C2)cc1 (centres undefined),6,-3,0,-2,4
Cc1ccc(-c2nn(-c3ccccc3)cc2CO)o1,-5,-10,1,25*,0
CC(C)NC(=O)C1(C)CSCC(=O)N1Cc1ccco1 (centres undefined),4,/,-9,0,-4
O=C(O)CSCC(=O)Nc1ccc(-c2nc3ccccc3s2)cc1,-21,/,7,36*,-38
CCN(CC(=O)Nc1c(F)cccc1F)C(=O)CCNS(=O)(=O)c1ccccc1C(F)(F)F,-2,-3,6,1,5
CCOc1ccc(-c2noc(-c3csc([C@@H]4O[C@H](CO)[C@H](O)[C@H](O)[C@H]4O)n3)n2)cc1,-4,/,-3,3,-5
O=c1c2ccccc2sn1-c1cc(S(=O)(=O)N2CCOCC2)ccc1N1CCOCC1,0,-5,-2,88*,10
OCc1ccccc1SSc1ccccc1CO,-9,/,0,106*,-10
CCCc1c(C)[nH]c2ccc(C(=O)O)cc2c1=S,-8,-47,27*,15,-18
